Substitutions are numbered along the chain they refer to.
Tests used:
Type in all cases: in vitro ADME
AKR1C4 Gly135Glu = target: T1, AKR1C4 Gly135Glu (Homo sapiens, UniProt P17516, G135E); assay: Kinetics of EXE reduction to 17β-DHE, recombinant AKR1C4 Gly135Glu; details: for VMAX: normalized to enzyme purity
T1 sequence (P17516 1-323 G135E): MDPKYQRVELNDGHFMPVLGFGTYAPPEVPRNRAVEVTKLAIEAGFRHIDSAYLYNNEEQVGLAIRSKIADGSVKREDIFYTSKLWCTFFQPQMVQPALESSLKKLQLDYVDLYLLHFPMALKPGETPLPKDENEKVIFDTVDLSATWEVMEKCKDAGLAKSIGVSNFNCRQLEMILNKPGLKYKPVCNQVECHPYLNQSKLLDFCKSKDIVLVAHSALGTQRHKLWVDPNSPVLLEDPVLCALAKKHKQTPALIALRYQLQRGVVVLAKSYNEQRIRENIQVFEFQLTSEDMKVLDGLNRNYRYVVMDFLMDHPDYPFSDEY

AKR1C2 = AKR1C2 (Homo sapiens, UniProt P52895); assay: Kinetics of EXE reduction to 17β-DHE, recombinant AKR1C2; details: wildtype AKR1C2
AKR1C3 His5Gln = AKR1C3 His5Gln (Homo sapiens, UniProt P42330, H5Q); assay: Kinetics of EXE reduction to 17β-DHE, recombinant AKR1C3 His5Gln
AKR1C2 Phe46Tyr = target: T2, AKR1C2 Phe46Tyr (Homo sapiens, UniProt P52895, F46Y); assay: Kinetics of EXE reduction to 17β-DHE, recombinant AKR1C2 Phe46Tyr; details: VMAX/KM
T2 sequence (P52895 1-323 F46Y): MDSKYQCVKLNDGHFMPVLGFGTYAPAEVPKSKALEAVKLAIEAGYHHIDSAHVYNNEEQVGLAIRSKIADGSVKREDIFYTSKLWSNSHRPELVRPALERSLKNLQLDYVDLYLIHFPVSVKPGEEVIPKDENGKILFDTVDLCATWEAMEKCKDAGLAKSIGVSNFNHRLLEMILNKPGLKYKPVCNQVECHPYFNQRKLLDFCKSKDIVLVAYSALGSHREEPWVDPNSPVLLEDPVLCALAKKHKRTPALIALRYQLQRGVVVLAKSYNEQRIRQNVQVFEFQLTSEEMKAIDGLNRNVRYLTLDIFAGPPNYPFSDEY

AKR1C1 = AKR1C1 (Homo sapiens, UniProt Q04828); assay: Kinetics of EXE reduction to 17β-DHE, recombinant AKR1C1; details: wildtype AKR1C1
AKR1C4 Leu311Val = target: T3, AKR1C4 Leu311Val (Homo sapiens, UniProt P17516, L311V); assay: Kinetics of EXE reduction to 17β-DHE, recombinant AKR1C4 Leu311Val
T3 sequence (P17516 1-323 L311V): T1 sequence (P17516 1-323 G135E) with E135G, L311V

AKR1C4 Ser145Cys = target: T4, AKR1C4 Ser145Cys (Homo sapiens, UniProt P17516, S145C); assay: Kinetics of EXE reduction to 17β-DHE, recombinant AKR1C4 Ser145Cys
T4 sequence (P17516 1-323 S145C): T1 sequence (P17516 1-323 G135E) with E135G, S145C

AKR1C3 Pro180Ser = AKR1C3 Pro180Ser (Homo sapiens, UniProt P42330, P180S); assay: Kinetics of EXE reduction to 17β-DHE, recombinant AKR1C3 Pro180Ser
CBR1 = target: T5, CBR1 (Homo sapiens, UniProt P16152); assay: Metabolite identification, overnight incubation with recombinant CBR1; details: 200 µM EXE, 18-h incubation, 1.5 µg recombinant CBR1
T5 sequence (P16152 1-277): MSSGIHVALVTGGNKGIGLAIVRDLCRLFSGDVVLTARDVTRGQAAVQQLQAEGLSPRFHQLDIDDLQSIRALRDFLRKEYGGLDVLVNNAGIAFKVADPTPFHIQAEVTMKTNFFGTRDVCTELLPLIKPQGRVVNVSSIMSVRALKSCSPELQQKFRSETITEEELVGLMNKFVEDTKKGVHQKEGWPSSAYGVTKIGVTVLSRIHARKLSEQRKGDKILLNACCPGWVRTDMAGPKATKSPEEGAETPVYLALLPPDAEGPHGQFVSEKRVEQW
Method in brief: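 Wildtype enzyme was His-tagged, expressed in E. coli BL21 (IPTG induction), Ni-NTA purified and dialysed against PBS. It was stopped with ice-cold acetonitrile and centrifuged. UPLC/ESI+ full scan (m/z 100–450) was followed by targeted MS/MS transitions. Retention times were matched to synthetic 17α/17β-dihydro standards.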

AKR1C3 Arg258Cys = AKR1C3 Arg258Cys (Homo sapiens, UniProt P42330, R258C); assay: Kinetics of EXE reduction to 17β-DHE, recombinant AKR1C3 Arg258Cys
Chain of AKR1C3 Arg258Cys (P42330 whole entry R258C): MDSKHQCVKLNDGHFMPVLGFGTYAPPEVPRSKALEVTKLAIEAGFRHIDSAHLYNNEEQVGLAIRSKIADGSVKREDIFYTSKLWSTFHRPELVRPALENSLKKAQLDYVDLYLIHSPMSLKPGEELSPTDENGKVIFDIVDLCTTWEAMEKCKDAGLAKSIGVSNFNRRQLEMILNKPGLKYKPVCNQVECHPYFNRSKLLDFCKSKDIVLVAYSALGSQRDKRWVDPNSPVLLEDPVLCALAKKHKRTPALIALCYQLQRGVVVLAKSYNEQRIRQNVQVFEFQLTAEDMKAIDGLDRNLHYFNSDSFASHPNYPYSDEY

Chain of AKR1C3 Pro180Ser (P42330 whole entry P180S): as the sequence (P42330 whole entry R258C) above, with P180S, C258R counted along it
Chain of AKR1C3 His5Gln (P42330 whole entry H5Q): as the sequence (P42330 whole entry R258C) above, with H5Q, C258R counted along it
Chain of AKR1C2 (P52895 whole entry): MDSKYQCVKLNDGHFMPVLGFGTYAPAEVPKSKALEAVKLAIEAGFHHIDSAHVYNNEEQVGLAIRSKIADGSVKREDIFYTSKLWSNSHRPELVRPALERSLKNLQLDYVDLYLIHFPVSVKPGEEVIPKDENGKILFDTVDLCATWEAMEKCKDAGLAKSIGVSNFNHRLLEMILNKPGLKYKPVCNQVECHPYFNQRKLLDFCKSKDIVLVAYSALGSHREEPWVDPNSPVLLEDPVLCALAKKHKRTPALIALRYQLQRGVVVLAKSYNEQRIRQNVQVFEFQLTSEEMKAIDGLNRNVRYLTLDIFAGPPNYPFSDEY
Chain of AKR1C1 (Q04828 whole entry): as the sequence (P52895 whole entry) above, with V38T, H47R, V54L, S87C, M151V, H170R, L172Q counted along it

Km (AKR1C4 Gly135Glu; AKR1C4 Gly135Glu (rs11253043), 17β-DHE formation): 311 ± 75.7 µM
CLINT (AKR1C4 Gly135Glu; AKR1C4 Gly135Glu, VMAX/KM): 6e-05 µL/min/mg
VMAX (AKR1C4 Gly135Glu; AKR1C4 Gly135Glu): 19.1 ± 4.2 picomoles·min^−1·mg^−1
VMAX (AKR1C4 Gly135Glu; AKR1C4 Gly135Glu, listed as EXE): 19.1 ± 4.2 picomoles·min^−1·mg^−1
VMAX of AKR1C4 Gly135Glu relative to wildtype (AKR1C4 Gly135Glu; faster than wildtype AKR1C4): 8 fold
CLINT (AKR1C2; VMAX/KM): 0.0051 µL/min/mg
VMAX (AKR1C2; normalized to enzyme purity): 84.2 ± 15.6 picomoles·min^−1·mg^−1
Km (AKR1C3 His5Gln; AKR1C3 His5Gln (rs12529), 17β-DHE formation): 17.9 ± 2.9 µM
CLINT (AKR1C3 His5Gln; AKR1C3 His5Gln, VMAX/KM): 0.00021 µL/min/mg
VMAX (AKR1C3 His5Gln; AKR1C3 His5Gln, normalized to enzyme purity): 3.8 ± 0.1 picomoles·min^−1·mg^−1
CLINT (AKR1C2 Phe46Tyr): 0.0078 µL/min/mg
CLINT (AKR1C1; VMAX/KM): 0.002 µL/min/mg
VMAX (AKR1C1; normalized to enzyme purity): 71.1 ± 1.5 picomoles·min^−1·mg^−1
Km (AKR1C4 Leu311Val; AKR1C4 Leu311Val (rs17134592), 17β-DHE formation): 11.9 ± 2 µM
CLINT (AKR1C4 Leu311Val; AKR1C4 Leu311Val, VMAX/KM): 0.00053 µL/min/mg
VMAX (AKR1C4 Leu311Val; AKR1C4 Leu311Val, normalized to enzyme purity): 6.3 ± 0.8 picomoles·min^−1·mg^−1
Km (AKR1C4 Ser145Cys; AKR1C4 Ser145Cys (rs3829125), 17β-DHE formation): 9.6 ± 2.4 µM
CLINT (AKR1C4 Ser145Cys; AKR1C4 Ser145Cys, VMAX/KM): 0.00061 µL/min/mg
VMAX (AKR1C4 Ser145Cys; AKR1C4 Ser145Cys, normalized to enzyme purity): 5.9 ± 1.1 picomoles·min^−1·mg^−1
Km (AKR1C3 Pro180Ser; AKR1C3 Pro180Ser (rs34186955), 17β-DHE formation): 11.2 ± 3.1 µM
CLINT (AKR1C3 Pro180Ser; AKR1C3 Pro180Ser, VMAX/KM): 0.00032 µL/min/mg
VMAX (AKR1C3 Pro180Ser; AKR1C3 Pro180Ser, normalized to enzyme purity): 3.6 ± 0.6 picomoles·min^−1·mg^−1
metabolites formed (CBR1): both stereoisomers of DHE
Km (AKR1C3 Arg258Cys; AKR1C3 Arg258Cys (rs62621365), 17β-DHE formation): 75.8 ± 19.9 µM
CLINT (AKR1C3 Arg258Cys; AKR1C3 Arg258Cys, VMAX/KM): 3e-05 µL/min/mg
VMAX (AKR1C3 Arg258Cys; AKR1C3 Arg258Cys, normalized to enzyme purity): 2.3 ± 0.1 picomoles·min^−1·mg^−1
affinity for EXE of AKR1C3 Arg258Cys relative to wildtype (AKR1C3 Arg258Cys; lower affinity (KM) than wildtype AKR1C3): roughly 6 fold
Compound: C=C1C[C@@H]2[C@H](CC[C@]3(C)C(=O)CC[C@@H]23)[C@@]2(C)C=CC(=O)C=C12 [exemestane, 6-methylenandrosa-1,4-diene-3-17-dione]

Source: paper PMC5088049 (Pharmacogenetics and genomics, 2016)
